According to ChEMBL document CHEMBL4145471, “New 1,5 and 2,5-disubstituted tetrazoles-dependent activity towards surface barrier of Candida albicans” (Eur J Med Chem, 2018):
Values after ≈ are worked out from the molar mass of the structure shown.

Key:
Format in all cases: functional
[1] = tested on: Candida albicans; assay: Antifungal activity against Candida albicans ATCC 90028 after 48 hrs by M27-A3 microdilution method; conditions: ATCC 90028, 48 h
[2] = tested on: Candida albicans; assay: Antifungal activity against Candida albicans ATCC 90028 at 0.5 ug/ml after 48 hrs relative to control
In short: (§1)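 Planktonic broth microdilution per M27-A3 in MOPS-buffered RPMI 1640 (pH 7.0), final inoculum 1.8×10^3 cells/mL, compounds 0.0313–16 µg/mL from 1600 µg/mL stocks in ethanol or DMSO. Incubated at 35°C without agitation; OD405 read at 18 and 48 h. % inhibition was derived from test, sterility (no inoculum) and solvent growth-control wells. Amphotericin B at 0.5 µg/mL served as the 100% control.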

[3] = tested on: Candida albicans; assay: Antifungal activity against Candida albicans ATCC 90028 at 0.5 ug/ml after 18 hrs relative to control; in short: as §1
[4] = tested on: Candida albicans; assay: Antifungal activity against Candida albicans ATCC 90028 after 72 hrs by M27-A3 microdilution method; conditions: ATCC 90028, 72 h
[5] = tested on: Candida albicans; assay: Antifungal activity against Candida albicans ATCC 90028 after 72 hrs in presence of ergosterol by M27-A3 microdilution method; conditions: ATCC 90028, 72 h
In short: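 Ergosterol-modified M27-A3 assay. Compounds at 512-1 µg/mL serially diluted in RPMI; the 10^3 CFU/mL inoculum is made in RPMI with ergosterol (dissolved in 10% DMSO/1% Tween 80, heated), giving 400 µg/mL ergosterol in the wells. Itraconazole and amphotericin B serve as controls. Plates at 35°C, read after 72 h. MIC is the lowest concentration without visible growth; triplicate on three days, geometric means.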

[6] = tested on: Candida albicans; assay: Ratio of MIC for Candida albicans ATCC 90028 in presence of ergosterol to MIC for Candida albicans ATCC 90028 in absence of ergosterol
In short: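 MICs per modified M27-A3 in RPMI with or without ergosterol (final 400 µg/mL, dissolved in 10% DMSO/1% Tween 80 with heating). Inoculum 10³ CFU/mL; tetrazoles and itraconazole tested at 512–1 µg/mL, amphotericin B at 125–0.24 µg/mL. Plates were incubated at 35°C and read at 72 h; MIC was the lowest concentration with no visible growth. Run in triplicate on three days, geometric means.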

[7] = tested on: Candida albicans; assay: Antifungal activity against Candida albicans ATCC 90028 at 0.125 ug/ml after 18 hrs relative to control; in short: as §1
[8] = tested on: Candida albicans; assay: Antifungal activity against Candida albicans ATCC 90028 at 0.0313 ug/ml after 18 hrs relative to control
[9] = tested on: Candida albicans; assay: Antifungal activity against Candida albicans ATCC 90028 at 0.0625 ug/ml after 48 hrs relative to control; in short: as §1
[10] = tested on: Candida albicans; assay: Antifungal activity against Candida albicans ATCC 90028 at 0.125 ug/ml after 48 hrs relative to control; in short: as §1
[11] = tested on: Candida albicans; assay: Fungicidal activity against Candida albicans ATCC 90028 at 16 ug/ml after 48 hrs by M27-A3 microdilution method
In short: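 After 48 h at 35°C in M27-A3 microdilution plates (compound at 16 µg/mL), 50 µL aliquots from treated and solvent-control wells were diluted 10^4 in PBS and plated on drug-free Sabouraud dextrose agar, then incubated 48 h at 35°C. Reduction R = lg CFU/mL control − lg CFU/mL treated; R ≥ 3 defined as fungicidal.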

[12] = tested on: Candida albicans; assay: Antifungal activity against Candida albicans ATCC 90028 at 1 ug/ml after 18 hrs relative to control; in short: as §1
[13] = tested on: Candida albicans; assay: Antifungal activity against Candida albicans ATCC 90028 at 0.25 ug/ml after 18 hrs relative to control
In short: (§2)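 Fluconazole (water stock, diluted in RPMI 1640) tested by CLSI M27-A3 broth microdilution against C. albicans ATCC 90028. Inoculum 1.8×10^3 cells/mL in RPMI 1640 buffered with MOPS, pH 7.0. Incubation at 35°C without agitation, read at 18 and 48 h. Growth by OD405 and visually; inhibition % calculated against solvent growth-control wells after subtracting sterility-control wells.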

[14] = tested on: Candida albicans; assay: Antifungal activity against Candida albicans ATCC 90028 at 2 ug/ml after 48 hrs relative to control; in short: as §1
[15] = tested on: Candida albicans; assay: Antifungal activity against Candida albicans ATCC 90028 at 4 ug/ml after 18 hrs relative to control; in short: as §1
[16] = tested on: Candida albicans; assay: Antifungal activity against Candida albicans ATCC 90028 at 0.0625 ug/ml after 18 hrs relative to control
[17] = tested on: Candida albicans; assay: Antifungal activity against Candida albicans ATCC 90028 at 8 ug/ml after 18 hrs relative to control; in short: as §1
[18] = tested on: Candida albicans; assay: Antifungal activity against Candida albicans ATCC 90028 at 1 ug/ml after 48 hrs relative to control; in short: as §1
[19] = tested on: Candida albicans; assay: Antifungal activity against Candida albicans ATCC 90028 at 16 ug/ml after 18 hrs relative to control; in short: as §1
[20] = tested on: Candida albicans; assay: Antifungal activity against Candida albicans ATCC 90028 at 0.0313 ug/ml after 48 hrs relative to control
[21] = tested on: Candida albicans; assay: Antifungal activity against Candida albicans ATCC 90028 at 2 ug/ml after 18 hrs relative to control; in short: as §1
[22] = tested on: Candida albicans; assay: Antifungal activity against Candida albicans ATCC 90028 at 8 ug/ml after 48 hrs relative to control; in short: as §1
[23] = tested on: Candida albicans; assay: Antifungal activity against Candida albicans ATCC 90028 at 4 ug/ml after 48 hrs relative to control; in short: as §1
[24] = tested on: Candida albicans; assay: Antifungal activity against Candida albicans ATCC 90028 at 16 ug/ml after 48 hrs relative to control; in short: as §1
[25] = tested on: Candida albicans; assay: Antifungal activity against Candida albicans ATCC 90028 at 0.25 ug/ml after 48 hrs relative to control; in short: as §2

| Compound | Activity [2] [%] | Activity [3] [%] | Activity [7] [%] | Activity [8] [%] | Activity [9] [%] | Activity [10] [%] | Activity [11] [log10CFU/ml] | Activity [12] [%] | Activity [13] [%] | Activity [14] [%] | Activity [15] [%] | Activity [16] [%] | Activity [17] [%] | Activity [18] [%] | Activity [19] [%] | Activity [20] [%] | Activity [21] [%] | Activity [22] [%] | Activity [23] [%] | Activity [24] [%] | further results |
| --- | --- | --- | --- | --- | --- | --- | --- | --- | --- | --- | --- | --- | --- | --- | --- | --- | --- | --- | --- | --- | --- |
| OC(Cn1cncn1)(Cn1cncn1)c1ccc(F)cc1F [FLUCONAZOLE] | – | – | – | – | – | – | – | – | – | – | – | – | – | – | – | – | – | – | – | – | MIC [1]: 0.25 µg/mL (≈ 0.816 µM) |
| C[C@@H]1[C@H](O)[C@@H](C)/C=C/C=C/C=C/C=C/C=C/C=C/C=C/[C@H](O[C@@H]2O[C@H](C)[C@@H](O)[C@H](N)[C@@H]2O)C[C@@H]2O[C@](O)(C[C@@H](O)C[C@@H](O)[C@H](O)CC[C@@H](O)C[C@@H](O)CC(=O)O[C@H]1C)C[C@H](O)[C@H]2C(=O)O [AMPHOTERICIN B] | 100 | 100 | – | – | – | – | – | – | – | – | – | – | – | – | – | – | – | – | – | – | MIC [4]: 0.03 µg/mL (≈ 0.0325 µM); MIC [5]: 0.24 µg/mL |
| CCC(C)n1ncn(-c2ccc(N3CCN(c4ccc(OCC5COC(Cn6cncn6)(c6ccc(Cl)cc6Cl)O5)cc4)CC3)cc2)c1=O (configuration not stated) [ITRACONAZOLE] | – | – | – | – | – | – | – | – | – | – | – | – | – | – | – | – | – | – | – | – | Ratio [6]: 2 |
| ClCCCn1nnc(-c2ccc(Cl)cc2)n1 | 98.74 | 96.41 | 99.94 | 96.23 | 98.83 | 98.9 | 0.26 | 91.33 | 99.99 | 99.24 | 99.02 | 99.94 | 98.47 | 99.1 | 100 | 99 | 99.22 | 98.75 | 98.93 | 98.74 | Activity [25]: 99.04% |
| CCOC(=O)CCn1nnc(-c2ccccc2Cl)n1 | 98.84 | 96.86 | 99.97 | 97.51 | 98.78 | 98.82 | 0.19 | 99.38 | 99.86 | 99.41 | 100 | 99.86 | 99.23 | 98.86 | 100 | 99.27 | 99.98 | 98.84 | 99.05 | 98.83 | Activity [25]: 99.09% |
| CCOC(=O)CCn1nnnc1-c1ccccc1 | 98.96 | 98.87 | 99.99 | 99.69 | 99.26 | 99.01 | 0.16 | 95.93 | 95.76 | 97.06 | 98.44 | 99.37 | 99.4 | 98.87 | 99.13 | 99.23 | 90.79 | 99.02 | 98.91 | 98.96 | Activity [25]: 98.01% |
| Clc1ccccc1-c1nnn(CCCN2CCOCC2)n1 | 98.83 | 98.11 | 98.25 | 100 | 99 | 98.94 | -0.08 | 98.01 | 90.79 | 97.16 | 98.62 | 98.7 | 98.97 | 99.02 | 99.64 | 99.12 | 92.76 | 98.97 | 98.91 | 99.2 | Activity [25]: 98.01% |
| CCOC(=O)CCn1nnnc1-c1ccccc1Cl | 99.06 | 97.11 | 99.93 | 99.33 | 99.19 | 99.24 | -0.01 | 87.68 | 99.78 | 99.07 | 99.9 | 99.98 | 99.99 | 99.17 | 99.55 | 99.2 | 92.75 | 99.17 | 99.25 | 99.28 | Activity [25]: 99.02% |
| CCOC(=O)CCn1nnnc1-c1ccc(C)cc1 | 99.08 | 98.88 | 99.61 | 99.74 | 99.11 | 98.94 | -0.54 | 98.46 | 95.87 | 97.05 | 99.94 | 99.59 | 98.51 | 99.04 | 98.97 | 99.34 | 89.93 | 98.86 | 99.01 | 98.82 | Activity [25]: 98.72% |
